Broadly, the MIC is the lowest concentration that inhibits growth of the organism. Read a high MIC as weaker potency.

Values after ≈ are worked out from the molar mass of the structure shown. Where only a bound is given, the exact number is not on record here.

Common to all, as to assay type: functional
The test system of one assay is Bacillus cereus. The assay can be described thus: Minimum inhibitory concentration against Bacillus cereus MTCC 430. Summed up: (§1)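 Microbroth dilution MIC determination, with results expressed in μg/mL. Where run in triplicate, the highest MIC of the three replicates is the value reported.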
The subject of assay [1] is Staphylococcus aureus. Description: Minimum inhibitory concentration against Staphylococcus aureus MTCC 96. Summed up:
as §1

In a further assay the test system is Streptococcus pyogenes. The assay can be described thus: Minimum inhibitory concentration against Streptococcus pyogenes MTCC 442. Summed up: as §1
Assay [2] has as its system Staphylococcus epidermidis. The assay can be described thus: Minimum inhibitory concentration against Staphylococcus epidermidis MTCC 155. The method in brief: as §1
The next assay deals with Bacillus pumilus. The assay can be described thus: Minimum inhibitory concentration against Bacillus pumilus MTCC 1607. The method in brief:
as §1

In assay [3] the test system is Enterococcus faecalis. The assay can be described thus: Minimum inhibitory concentration against Enterococcus faecalis MTCC 439. The method in brief: as §1
Assay [4] relates to Staphylococcus aureus. The assay can be described thus: Minimum inhibitory concentration against Staphylococcus aureus ATCC 14154. Summed up:
as §1

Assay [5] relates to Staphylococcus aureus. Description: Minimum inhibitory concentration against Staphylococcus aureus ATCC 25923. The method in brief:
as §1

In another assay the test system is Klebsiella pneumoniae. Description: Minimum inhibitory concentration against Klebsiella pneumoniae ATCC 10031. The method in brief:
as §1

Assay [6] has as its system Staphylococcus aureus. The assay can be described thus: Minimum inhibitory concentration against Staphylococcus aureus ATCC 29213. The method in brief: as §1
The test system of assay [7] is Enterococcus faecalis. The assay can be described thus: Minimum inhibitory concentration against Enterococcus faecalis ATCC 14506. The method in brief:
as §1

For `CC(=O)NC[C@H]1CN(c2ccc(N3CCN(C(=O)/C=C/c4ccc(OS(C)(=O)=O)cc4)CC3)c(F)c2)C(=O)O1`, the MIC in the assay on Bacillus cereus amounted to 1 µg/mL (≈ 1.78 µM); in the assay with Staphylococcus aureus [1], 8 µg/mL (≈ 14.3 µM); in the assay on Streptococcus pyogenes it was 2 µg/mL (≈ 3.57 µM); in [2], 8 µg/mL (≈ 14.3 µM); against Bacillus pumilus, 4 µg/mL (≈ 7.14 µM); with Enterococcus faecalis [3] it was 4 µg/mL (≈ 7.14 µM).
For `C/C(S)=N/C[C@H]1CN(c2ccc(N3CCN(C(=O)/C=C/c4ccc(F)cc4)CC3)c(F)c2)C(=O)O1`, the minimal inhibitory concentration (MIC) against Bacillus cereus was 0.5 µg/mL (≈ 0.999 µM); against Staphylococcus aureus [1], 1 µg/mL (≈ 2 µM); against Staphylococcus aureus [4], 1 µg/mL (≈ 2 µM); with Streptococcus pyogenes, 2 µg/mL (≈ 4 µM); in [2], 0.5 µg/mL (≈ 0.999 µM); against Staphylococcus aureus [5], 4 µg/mL (≈ 7.99 µM). Further, the minimum inhibitory concentration (MIC) is 0.5 µg/mL (≈ 0.999 µM) against Bacillus pumilus; more than 16 µg/mL against Klebsiella pneumoniae; 4 µg/mL (≈ 7.99 µM) in the assay with Staphylococcus aureus [6]; 2 µg/mL (≈ 4 µM) against Enterococcus faecalis [7]; 0.5 µg/mL (≈ 0.999 µM) in the assay on Enterococcus faecalis [3].
`CC(=O)NC[C@H]1CN(c2ccc(N3CCN(C(=O)/C=C/c4ccccc4)CC3)c(F)c2)C(=O)O1`: the minimum inhibitory concentration (MIC) in the assay on Bacillus cereus is 1 µg/mL (≈ 2.14 µM); in the assay on Staphylococcus aureus [1], 4 µg/mL (≈ 8.57 µM); against Staphylococcus aureus [4], 4 µg/mL (≈ 8.57 µM); against Streptococcus pyogenes, 2 µg/mL (≈ 4.29 µM); in [2], 0.5 µg/mL (≈ 1.07 µM); in the assay with Staphylococcus aureus [5] it was 2 µg/mL (≈ 4.29 µM). The minimal inhibitory concentration (MIC) with Bacillus pumilus is 1 µg/mL (≈ 2.14 µM); with Klebsiella pneumoniae, more than 16 µg/mL; in the assay on Staphylococcus aureus [6], 4 µg/mL (≈ 8.57 µM); against Enterococcus faecalis [7], 1 µg/mL (≈ 2.14 µM); in the assay on Enterococcus faecalis [3], 2 µg/mL (≈ 4.29 µM).
Turning to `CSc1ccc(/C=C/C(=O)N2CCN(c3ccc(N4C[C@H](CNC(C)=O)OC4=O)cc3F)CC2)cc1`, the MIC against Bacillus cereus is 2 µg/mL (≈ 3.9 µM); in the assay with Staphylococcus aureus [1], 16 µg/mL (≈ 31.2 µM); in the assay on Streptococcus pyogenes it was 16 µg/mL (≈ 31.2 µM); in [2], 1 µg/mL (≈ 1.95 µM); against Bacillus pumilus, 2 µg/mL (≈ 3.9 µM); in the assay with Enterococcus faecalis [3], 2 µg/mL (≈ 3.9 µM).
Consider `CC(=O)NC[C@H]1CN(c2ccc(N3CCN(C(=O)/C=C/c4ccc(N)cc4)CC3)c(F)c2)C(=O)O1`, for which the minimal inhibitory concentration (MIC) with Bacillus cereus was 1 µg/mL (≈ 2.08 µM); with Staphylococcus aureus [1], 1 µg/mL (≈ 2.08 µM); against Streptococcus pyogenes, 2 µg/mL (≈ 4.15 µM); in assay [2] it was 0.5 µg/mL (≈ 1.04 µM); against Bacillus pumilus, 1 µg/mL (≈ 2.08 µM); with Enterococcus faecalis [3], 1 µg/mL (≈ 2.08 µM).
With `C/C(S)=N/C[C@H]1CN(c2ccc(N3CCN(C(=O)/C=C/c4ccc(O)cc4)CC3)c(F)c2)C(=O)O1`, the MIC against Bacillus cereus is 0.25 µg/mL (≈ 0.501 µM); in the assay with Staphylococcus aureus [1], 0.25 µg/mL (≈ 0.501 µM); against Staphylococcus aureus [4], 0.5 µg/mL (≈ 1 µM); against Streptococcus pyogenes, 0.5 µg/mL (≈ 1 µM); in [2], not above 0.12 µg/mL; in the assay on Staphylococcus aureus [5], 0.25 µg/mL (≈ 0.501 µM). Further, the MIC was 0.25 µg/mL (≈ 0.501 µM) with Bacillus pumilus; 4 µg/mL (≈ 8.02 µM) against Klebsiella pneumoniae; 0.5 µg/mL (≈ 1 µM) in the assay on Staphylococcus aureus [6]; 0.25 µg/mL (≈ 0.501 µM) against Enterococcus faecalis [7]; 1 µg/mL (≈ 2.01 µM) against Enterococcus faecalis [3].
With `NC(=S)NC[C@H]1CN(c2ccc(N3CCN(C(=O)/C=C/c4ccccc4)CC3)c(F)c2)C(=O)O1`, the minimum inhibitory concentration (MIC) with Bacillus cereus was found to be 0.25 µg/mL (≈ 0.517 µM); in the assay with Staphylococcus aureus [1], 1 µg/mL (≈ 2.07 µM); against Staphylococcus aureus [4], 2 µg/mL (≈ 4.14 µM); against Streptococcus pyogenes, 0.25 µg/mL (≈ 0.517 µM); in assay [2] it was 1 µg/mL (≈ 2.07 µM); with Staphylococcus aureus [5] it was 2 µg/mL (≈ 4.14 µM). Also, the MIC against Bacillus pumilus is 1 µg/mL (≈ 2.07 µM); against Klebsiella pneumoniae, 8 µg/mL (≈ 16.5 µM); against Staphylococcus aureus [6], 1 µg/mL (≈ 2.07 µM); against Enterococcus faecalis [7], 0.5 µg/mL (≈ 1.03 µM); in the assay with Enterococcus faecalis [3] it was 0.5 µg/mL (≈ 1.03 µM).
Turning to `COc1ccc(/C=C/C(=O)N2CCN(c3ccc(N4C[C@H](CNC(C)=O)OC4=O)cc3F)CC2)cc1`, the minimal inhibitory concentration (MIC) in the assay on Bacillus cereus stood at 2 µg/mL (≈ 4.03 µM); in the assay with Staphylococcus aureus [1], 4 µg/mL (≈ 8.06 µM); with Streptococcus pyogenes it was 4 µg/mL (≈ 8.06 µM); in [2], 1 µg/mL (≈ 2.01 µM); against Bacillus pumilus, 2 µg/mL (≈ 4.03 µM); against Enterococcus faecalis [3], 4 µg/mL (≈ 8.06 µM).
With `CC(=O)NC[C@H]1CN(c2ccc(N3CCN(C(=O)/C=C/c4ccc(OC(=O)C(C)(C)C)cc4)CC3)c(F)c2)C(=O)O1`, the minimal inhibitory concentration (MIC) in the assay on Bacillus cereus was 16 µg/mL (≈ 28.2 µM); in the assay with Staphylococcus aureus [1], more than 16 µg/mL; with Streptococcus pyogenes, more than 16 µg/mL; in assay [2], 4 µg/mL (≈ 7.06 µM); against Bacillus pumilus it was 8 µg/mL (≈ 14.1 µM); in the assay on Enterococcus faecalis [3] it was 8 µg/mL (≈ 14.1 µM).
For `C/C(S)=N/C[C@H]1CN(c2ccc(N3CCN(C(=O)/C=C/c4ccccc4)CC3)c(F)c2)C(=O)O1`, the minimal inhibitory concentration (MIC) in the assay with Bacillus cereus is 0.5 µg/mL (≈ 1.04 µM); with Staphylococcus aureus [1], 2 µg/mL (≈ 4.14 µM); in the assay on Staphylococcus aureus [4], 2 µg/mL (≈ 4.14 µM); against Streptococcus pyogenes it was 0.5 µg/mL (≈ 1.04 µM); in assay [2] it was 0.25 µg/mL (≈ 0.518 µM); against Staphylococcus aureus [5], 1 µg/mL (≈ 2.07 µM). Also, the minimal inhibitory concentration (MIC) is 0.5 µg/mL (≈ 1.04 µM) with Bacillus pumilus; more than 16 µg/mL against Klebsiella pneumoniae; 1 µg/mL (≈ 2.07 µM) with Staphylococcus aureus [6]; 0.5 µg/mL (≈ 1.04 µM) against Enterococcus faecalis [7]; 0.5 µg/mL (≈ 1.04 µM) against Enterococcus faecalis [3].
With `CC(=O)NC[C@H]1CN(c2ccc(N3CCN(C(=O)/C=C/c4ccc(F)c(F)c4)CC3)c(F)c2)C(=O)O1`, the minimum inhibitory concentration (MIC) is 4 µg/mL (≈ 7.96 µM) against Bacillus cereus; more than 16 µg/mL against Staphylococcus aureus [1]; 4 µg/mL (≈ 7.96 µM) against Streptococcus pyogenes; more than 16 µg/mL in assay [2]; 16 µg/mL (≈ 31.8 µM) against Bacillus pumilus; more than 16 µg/mL against Enterococcus faecalis [3].

The values above are taken from ChEMBL document CHEMBL1139444, “Oxazolidinone: search for highly potent antibacterial” (2004).
